The test system of one series is Caco2. Briefly: Bidirectional Caco2 permeability assay. The conditions noted are these: Caco2, P app B–A/P app A–B. It is filed as in vitro ADME. In general terms: Caco-2 monolayers are a common model of the intestinal barrier.
Series [1] in a line: Bidirectional Caco2 permeability assay. The conditions noted are these: human, Caco-2. It is filed as in vitro ADME.
Series [2] relates to freshly harvested rat hepatocytes (rHep). Briefly: High-throughput metabolic stability assay, rat hepatocytes. It is filed as in vitro ADME. The conditions noted are these: predicted from in vitro metabolic stability. Put shortly: (§1)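 Predicted hepatic metabolic clearance from a high-throughput metabolic stability assay. Systems: pooled human, rat or mouse liver microsomes, or freshly harvested rat hepatocytes. Output is predicted blood clearance (CLb) in L h−1 kg−1.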

A short description of series [3]: High-throughput metabolic stability assay, human liver microsomes. It is filed as in vitro ADME. The conditions noted are these: predicted from in vitro metabolic stability. Put shortly:
as §1

Series [4] can be described thus: High-throughput metabolic stability assay, mouse liver microsomes. It is filed as in vitro ADME. The conditions noted are these: predicted from in vitro metabolic stability. Put shortly: as §1
A further series is described as follows: Hydrolytic stability. The series is classed as physicochemical. Put shortly: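 Test compound stirred for 24 hours in buffers: pH 2.0 and pH 4.5 citrate, pH 6.5 and pH 7.4 phosphate-buffered saline, pH 8.0 sodium borate. Hydrolytic stability is expressed as percent test compound recovered at 24 h.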
The nature of series [5]: High-throughput metabolic stability assay, rat liver microsomes. It is filed as in vitro ADME. The conditions noted are these: predicted from in vitro metabolic stability. Put shortly: as §1

Data on 1 compound can be found in article PMC5698725 (Chemistry (Weinheim an Der Bergstrasse, Germany), 2017).

In general, efflux ratio refers to a quotient of directional permeabilities that is used to spot active efflux. A word on the Papp A→B: it is the apparent permeability from the apical to the basolateral side of a cell layer. A low value points to slow passage.

Consider `N=S(=O)(c1ccccc1)N1CCCCC1` (stereo not shown) [2 a, 1 ‐(S‐Phenylsulfonimidoyl)piperidine], for which the efflux ratio entry in the series with Caco2 was “no evidence of efflux”; in series [1], 0.59. In addition, the Papp A→B in series [1] was 37.8 ×10⁻⁶ cm/s. Besides, the “CLb rHep (predicted blood clearance)” value in series [2] was 60 mL/min/kg. Also, the “CLb hLMs (predicted blood clearance)” value in series [3] is 0.67 mL/min/kg. The “CLb mLMs (predicted blood clearance)” value in series [4] was 18.3 mL/min/kg. In addition, the “Recovered test compound (hydrolytic stability)” value in “Hydrolytic stability” (all tested pH values (2.0–8.0), 24 hours with stirring) stood at 100%. Also, the recovery at 24 h in “Hydrolytic stability” (citrate buffer, pH 2) came out at 100%; in the series “Hydrolytic stability” (citrate buffer, pH 4.5), 100%; in the series “Hydrolytic stability” (phosphate-buffered saline, pH 6.5), 100%; in the series “Hydrolytic stability” (phosphate-buffered saline, pH 7.4), 100%; in “Hydrolytic stability” (sodium borate buffer, pH 8), 100%. The “CLb rLMs (predicted blood clearance)” value in series [5] is 50 mL/min/kg.
